Measured values published in PubChem BioAssay.
Several values for one entry are separate records, joined by “and”; a condition that tells them apart may be missing. Equal values may be shown once. Activity calls are given as the source filed them.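 Rule for the calls, unless noted: active = viability loss from added drug above about 55%, and viability with drug at most 40%, in both replicates (limit read from the data, passing the limit was not always enough); inconclusive = both conditions met in only one replicate; inactive = neither replicate meets both conditions.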

What was measured:
[1] = SK-BR-3 cell growth inhibitors, pilot screen, 24 h, human (AID 572;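 active = viability at or below 10% of carrier control in both of two separate runs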;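 note: compound exposure lasted between 18 and 24 h rather than exactly 24 h; 100% = carrier-treated control wells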); conditions: SK-BR-3 viability, CellTiter-Glo luminescence, at 10 µM, stronger effect = lower value
[2] = HUVEC growth inhibition – cell-based, human, primary screen (AID 575;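 active = viability at or below 30% in both replicate assays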;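 note: 100% = median of untreated cell wells with 0.1% DMSO on each plate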); conditions: HUVEC proliferation, CellTiter-Glo luminescence, 72 h; at 10 µM; stronger effect = lower value
Outline: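 Assay system: Primary human umbilical vein endothelial cells | Quantity: 1250 cells per well | Medium: Supplemented EBM, 2% fetal bovine serum | Detection: CellTiter-Glo luminescence measuring cellular ATP | Read-out: % viability vs DMSO wells | Plate: Collagen-coated 384-well format | Times: 72 h exposure, 37 °C, 5% CO2, 30 min RT equilibration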

[3] = growth inhibitors of H69AR lung tumor, primary screen, human, duplicate replicates (AID 580;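 active = viability at or under a set limit in both replicates, limit being median viability minus 3 SD, cut at about 48% in these data, passing the limit was not always enough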;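 note: 100% = mean luminescence of untreated wells and 0% = no signal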); conditions: H69AR lung tumor cells viability, ATP luminescence, 72 h; at 10 µM; stronger effect = lower value
[4] = reversal of MRP1-mediated doxorubicin resistance, pilot screen, H69AR cells, doxorubicin co-treatment (AID 601); conditions: CellTiter-Glo, 72 h, at 10 µM; for differential viability (reversal): stronger effect = higher value
[5] = 384-well plate pilot, post-Golgi transport modulator project, inhibition of yeast transport mutant growth (AID 636; in the data active = inhibition above about 31%); conditions: absorbance 615 nm, about 18 h, stronger effect = higher value
[6] = growth suppression of yeast trafficking mutant, preliminary HTS, modulators of trafficking downstream of Golgi apparatus project, 1536-format plate, OD 615 nm (AID 637; in the data active = inhibition above about 30%); conditions: yeast transport mutant growth, absorbance 615 nm, 18 h; stronger effect = higher value
[7] = H69AR cells + 2 uM doxorubicin, measured here: viability with 2 uM doxorubicin, stronger effect = lower value
[8] = H69AR cells, compound alone cytotoxicity

Row | SMILES | viability [1] | viability [2] | viability [3] | differential viability (reversal) ([4]; H69AR cells + 2 uM doxorubicin) | viability [4, 7] | viability [4, 8] | inhibition [5] | inhibition [6]
1 | CN(CCc1ccccn1)c1ncnc2[nH]ncc12 | 102% (inactive) | 116% (inactive) | 97.6% (inactive) | 9.97% (inactive) | 87.6% | 97.6% | -6.62% (inactive) | -2.36% (inactive)
2 | Cc1ccc(S(=O)(=O)N2CCN(C(=O)c3cc(=O)[nH]c4ccccc34)CC2)c(C)c1 | 66% (inactive) | 82.8% (inactive) | 83.3% (inactive) | 3.45% (inactive) | 79.8% | 83.3% | -9.04% (inactive) | 2.74% (inactive)
3 | NC(=O)C1(N2CCCCC2)CCN(C(=O)Nc2ccccc2C(F)(F)F)CC1 | 97% (inactive) | 105% (inactive) | 90.9% (inactive) | 4.2% (inactive) | 86.7% | 90.9% | -0.39% (inactive) | 5.08% (inactive)
4 | CN(C)C(=O)Oc1cccc([N+](C)(C)C)c1 | 62% (inactive) and 92% (inactive) | 97.5% (inactive) and 92% (inactive) | 94.7% (inactive) and 120% (inactive) | -1.94% (inactive) and 17.4% (inactive) | 96.6% and 103% | 94.7% and 120% | -5.06% (inactive) and -2.21% (inactive) | -4% (inactive) and -5.83% (inactive)
5 | CC1=C(/C=C/C(C)=C/C=C/C(C)=C/C(=O)O)C(C)(C)CCC1 | 84% (inactive) | 83.7% (inactive) | 104% (inactive) | 2% (inactive) | 102% | 104% | 0.91% (inactive) | 8.67% (inactive)
6 | COc1ccc2cc(C#N)c(N3CCN(Cc4nnnn4CCC(C)C)CC3)nc2c1 | 89% (inactive) | 64.5% (inactive) | 79.4% (inactive) | 8.18% (inactive) | 71.2% | 79.4% | -2.93% (inactive) | 2.73% (inactive)
7 | O=C(CSc1nnc(COc2ccc(Cl)cc2)o1)OC1CCCCC1 | 106% (inactive) | 95.5% (inactive) | 102% (inactive) | 6.06% (inactive) | 95.9% | 102% | 4.66% (inactive) | -3.87% (inactive)
8 | COc1ccccc1NC(=O)CSc1nnc(Cn2nnc(-c3ccccc3)n2)n1-c1ccccc1 | 63% (inactive) | 88.7% (inactive) | 87.4% (inactive) | -5.36% (inactive) | 92.8% | 87.4% | -5.75% (inactive) | -1.45% (inactive)
9 | COc1ccc(-n2ncc3c(NCc4ccc5c(c4)OCO5)ncnc32)cc1 | 92.5% (inactive) | 49.8% (inactive) | 6.44% (active) | -11% (inactive) | 17.4% | 6.44% | -3.55% (inactive) | 3.71% (inactive)
10 | CC(=O)O[C@H]1C[C@@H]2CC[C@@H]3[C@H](CC[C@@]4(C)[C@H]3C[C@H]([N+]3(C)CCCCC3)[C@@H]4OC(C)=O)[C@@]2(C)C[C@@H]1[N+]1(C)CCCCC1 | 111% (inactive) | 88.4% (inactive) | 94.5% (inactive) | -4.76% (inactive) | 99.3% | 94.5% | 1.04% (inactive) | 12.7% (inactive)
11 | O=c1c2cc3ccccc3n2cnn1Cc1ccccc1F | 100% (inactive) | 57.9% (inactive) | 11.3% (active) | -36.1% (inactive) | 47.4% | 11.3% | -1.95% (inactive) | 2.3% (inactive)
12 | CC(C)(C)c1nnc(NC(=O)C2CCN(c3ncccn3)CC2)s1 | 105% (inactive) | 115% (inactive) | 101% (inactive) | 14.3% (inactive) | 86.6% | 101% | -4.03% (inactive) | -0.82% (inactive)
13 | CCC(=O)Nc1cc(Cl)ccc1N1CCN(C(=O)CC)CC1 | 70% (inactive) | 92.6% (inactive) | 88.5% (inactive) | 3.43% (inactive) | 85% | 88.5% | -4.66% (inactive) | 0.73% (inactive)
14 | O=C(Nc1ccc(N2CCCC2)cc1)c1cccc(F)c1 | 134% (inactive) | 51.7% (inactive) | 25.8% (active) | -24.6% (inactive) | 50.3% | 25.8% | -0.78% (inactive) | -0.82% (inactive)
15 | COCC(=O)N(C)c1nnc(-c2ccccn2)s1 | 83% (inactive) | 111% (inactive) | 105% (inactive) | 13.6% (inactive) | 91.3% | 105% | -2.57% (inactive) | -1.09% (inactive)
16 | CC1(C2(O)CC(c3ccccc3)ON2)CCCCC1 (stereo not drawn) | 108% (inactive) | 95% (inactive) | 84.1% (inactive) | -0.32% (inactive) | 84.4% | 84.1% | -4.73% (inactive) | -2.36% (inactive)
17 | Cc1cc(NS(=O)(=O)c2ccc(NC(=O)Nc3ccc4c(c3)OCO4)cc2)no1 | 80% (inactive) | 101% (inactive) | 92.6% (inactive) | -0.555% (inactive) | 93.2% | 92.6% | -6.49% (inactive) | 0.55% (inactive)
18 | Cc1ccc(F)cc1NC(=O)c1cccc2nccnc12 | 91.5% (inactive) | 76.5% (inactive) | 91.1% (inactive) | 6.75% (inactive) | 84.3% | 91.1% | -1.2% (inactive) | 0.48% (inactive)

Row | SMILES | viability [1] | viability [2] | viability [3] | differential viability (reversal) ([4]; H69AR cells + 2 uM doxorubicin) | viability [4, 7] | viability [4, 8] | inhibition [5] | inhibition [6]
19 | COc1ccc(OCC(=O)Nc2ccc(N3CCOCC3)c(Cl)c2)cc1 | 99% (inactive) | 96.1% (inactive) | 90.3% (inactive) | 2.16% (inactive) | 88.2% | 90.3% | -4.25% (inactive) | -2.1% (inactive)
20 | CCc1n[nH]c2c1C(=O)CC(C)(C)C2 | 73% (inactive) | 106% (inactive) | 89.1% (inactive) | -1.54% (inactive) | 90.6% | 89.1% | 2% (inactive) | 6% (inactive)
21 | Cc1nc2ccccc2nc1OCC(=O)Nc1cc(C(F)(F)F)ccc1N1CCOCC1 | 72% (inactive) | 93% (inactive) | 96.3% (inactive) | -4.5% (inactive) | 101% | 96.3% | -6.44% (inactive) | 3.64% (inactive)
22 | O=C1CCC(C(=O)N(Cc2ccco2)C2(C(=O)NC3CCCC3)CCCCC2)N1 (stereo not drawn) | 94% (inactive) | 106% (inactive) | 87.7% (inactive) | -8.42% (inactive) | 96.1% | 87.7% | -7.81% (inactive) | -1.09% (inactive)
23 | O=C(CSc1nc2ccccc2[nH]1)c1ccc2c(c1)OCO2 | 79% (inactive) | 99.8% (inactive) | 107% (inactive) | 22.7% (inactive) | 83.8% | 107% | -0.68% (inactive) | -5.16% (inactive)
24 | COc1cc(NC2c3ccccc3C(=O)N2c2ccc(C)cn2)cc(OC)c1OC (stereo not drawn) | 90.5% (inactive) | 85.5% (inactive) | 88.7% (inactive) | 3.73% (inactive) | 85% | 88.7% | -1.41% (inactive) | 1.17% (inactive)
25 | O=C(O)c1cccc(COCC(F)(F)C(F)F)c1 | 90% (inactive) | 88.2% (inactive) | 102% (inactive) | 6.01% (inactive) | 95.9% | 102% | -0.41% (inactive) | -3.87% (inactive)
26 | Cc1ccc(Cl)c(Nc2ccccc2C(=O)O)c1Cl | 135% (inactive) | 47.9% (inactive) | 91.3% (inactive) | -6.54% (inactive) | 97.9% | 91.3% | -0.78% (inactive) | 4.67% (inactive)
27 | CCc1nnc(SCc2cn3c(C)cc(C)nc3n2)n1N | 96% (inactive) | 96.5% (inactive) | 108% (inactive) | 15.7% (inactive) | 92.2% | 108% | -1.89% (inactive) | -4.91% (inactive)
28 | CC(C)OC(=O)c1ccc(NC(=O)C2C3CC4OC(=O)C2C4C3)cc1 (stereo not drawn) | 104% (inactive) | 91.8% (inactive) | 95.6% (inactive) | 7.04% (inactive) | 88.5% | 95.6% | -1.49% (inactive) | -4.91% (inactive)
29 | CC1(C)CC(=O)c2sc(NS(C)(=O)=O)nc2C1 | 119% (inactive) | 101% (inactive) | 96% (inactive) | 12.7% (inactive) | 83.2% | 96% | -6.16% (inactive) | 1.94% (inactive)
30 | CCOc1cc(C2Nc3ccccc3C(=O)N2c2ccccc2OC)ccc1O (stereo not drawn) | 98% (inactive) | 105% (inactive) | 95% (inactive) | 0.125% (inactive) | 94.9% | 95% | -4.59% (inactive) | 28.4% (inactive)
31 | CCn1c(Cc2ccccc2)nnc1SCC(=O)Nc1cc(C)on1 | 109% (inactive) | 114% (inactive) | 98.7% (inactive) | 7.78% (inactive) | 91% | 98.7% | -5.06% (inactive) | -2.95% (inactive)
32 | O=C(Nc1ccc2oc(=O)ccc2c1)c1cccnc1 | 111% (inactive) | 107% (inactive) | 98.9% (inactive) | 14.6% (inactive) | 84.2% | 98.9% | -4.38% (inactive) | -0.18% (inactive)
33 | CCOc1cc(/C=N/n2cnnc2)cc(Br)c1O | 104% (inactive) | 103% (inactive) | 83.3% (inactive) | -8.45% (inactive) | 91.8% | 83.3% | -2.37% (inactive) | 8.33% (inactive)
34 | CCN1CCN(c2nc3c(c(=O)n(C)c(=O)n3C)n2CCSc2ncccn2)CC1 | 116% (inactive) | 91.7% (inactive) | 94.8% (inactive) | 7% (inactive) | 87.8% | 94.8% | -5.07% (inactive) | -9.68% (inactive)
35 | CC(CCc1ccccc1)NC(=O)CSc1nc(N)cc(N)n1 (stereo not drawn) | 114% (inactive) | 96.6% (inactive) | 94.7% (inactive) | 4.75% (inactive) | 90% | 94.7% | -0.68% (inactive) | -1.45% (inactive)
36 | CN(C)CCC=C1c2ccccc2CCc2ccccc21 | 95% (inactive) | 60.6% (inactive) | 82.3% (inactive) | 8.06% (inactive) | 74.3% | 82.3% | -3.12% (inactive) | -1.67% (inactive)
